Screens: PubChem, several laboratories
ZTA counter – counter-screen for EBNA-1 inhibitors: inhibitors of Epstein-Barr virus ZTA; ZTA-DNA binding, fluorescence polarization; P03206; inhibition, % at 11 µM; actives 0.15% (n = 320,000); in the data active means inhibition above about 33%
EBNA-1 inhibitor – EBNA-1 DNA-binding inhibitors, primary screen, biochemical, fluorescence polarization; inhibition, % at 14.8 µM; actives 0.34% (n = 300,000); AID 1950, 2009; in the data active means inhibition above about 28%
GSTO1 inh – inhibitors of recombinant GSTO1, primary screen, counter-screen for RBBP9 inhibitor project, biochemical, fluorescence polarization. actives 1.1% (n = 300,000). activity-based probe fluorescence polarization. inhibition, % at 5.96 µM. AID 1974, 2009;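 active means inhibition above the campaign mean inhibition plus 3 SD, cut at about 35% in these data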
Apaf-1 inh – inhibitors of human Apaf-1 apoptosome, primary screen, biochemical, DEVD-Rh110 fluorescence, uHTS; actives 0.71% (n = 330,000); AID 489030, 2010; reconstituted apoptosome caspase-3 activity; inhibition, % at 20 µM; Apoptotic protease-activating factor 1 (Homo sapiens), O14727; active means inhibition of at least 40% at 20 µM
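Medium: Hepes buffer, pH 7.5 / System: biochemical Apaf-1 apoptosome reconstitution / Measured by: Rh110 fluorescence, excitation 480 nm, emission 540 nm / Times: compound with Apaf-1, dATP, procaspase-3 30 min, then 50 min reaction, room temperature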
proCasp3 act – activators of human procaspase-3 D3A mutant, primary screen, biochemical, absorbance, PC-3 D3A mutant, single concentration; Caspase-3 (Homo sapiens), P42574; recombinant procaspase-3 D3A, Ac-DEVD-pNA absorbance 405 nm; activation, % at 8.5 µM; actives 0.11% (n = 330,000); AID 463141, 2010;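 active means activation above the mean of all tested compounds plus 3 SD, cut at about 21% in these data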
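Assay system: Autoprocessing-dead procaspase-3 D3A mutant enzyme; also added: Ac-DEVD-pNA; doses: one concentration, 8.5 µM nominal, 0.8% DMSO; times: 1 h compound preincubation, 2 h substrate hydrolysis at 25 °C; technique: 405 nm absorbance of p-nitroaniline, reads at 0 and 120 min; measure: % activation between DMSO and enzyme-spiked controls; repeats: single replicate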
proCasp7 act – procaspase-7 activators, primary screen, counter-screen for procaspase-3 activator project, biochemical, absorbance, HTS, human; AID 463210, 2010; actives 0.093% (n = 330,000); activation, % at 8.5 µM; recombinant procaspase-7, Ac-DEVD-pNA absorbance 405 nm; D23A/D198A/D206A triple mutant, cannot self-cleave; scale: DMSO 0, 5 µM enzyme 100;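 active means percent activation above the screen-wide mean plus 3 SD, cut at about 25% in these data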
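Material: Procaspase-7 triple mutant (PC-7 D3A) | Quantity: 2 µM procaspase-7 mutant as dispensed | Reagent: DEVD-pNA substrate | Times: 1 h preincubation, 2 h reaction | Technique: 405 nm absorbance of p-nitroaniline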
Apaf-1 inh conf – Apaf-1 inhibitors, single-dose retest, confirmation, biochemical, fluorescence, DEVD-Rh110, 20 µM. inhibition, % at 20 µM. reconstituted apoptosome, caspase-3 DEVD-Rh110 fluorescence. AID 504614, 2011. actives 25% (n = 1,800). shares compounds with Apaf-1 inh;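 active means mean inhibition of at least 40% at 20 µM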
Rh110 quench – Rh110 fluorescence interference by putative Apaf-1 inhibitors, confirmation, artefact control for Apaf-1 inhibitor project, biochemical, 20 µM; 1,800 tested, under 10 active; quenched caspase reaction; shares compounds with Apaf-1 inh; activation (fluorescence interference), % at 20 µM;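 active means signal rise of 40% or more at 20 µM, treated as a fluorescence artifact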
Fluor interf inh – fluorescence interference of Apaf-1 inhibitor hits, dose response, artefact control for Apaf-1 inhibitor project; shares compounds with Apaf-1 inh; fluorescence interference counterscreen, Apaf-1 assay format; IC50, µM; 460 tested, under 10 active; AID 588538, 2011; call rule not given here
Numbers stand for hits; i = inactive; nt = no result given. Compounds with a hit are over-represented: about 1.8% of the library has one in this group of screens.

SMILES | ZTA counter | EBNA-1 inhibitor | GSTO1 inh | Apaf-1 inh | proCasp3 act | proCasp7 act | Apaf-1 inh conf | Rh110 quench | others
N#C/C(=C/c1cn(-c2ccccc2)nc1-c1cccc(OCc2ccc(F)cc2)c1)C(=O)NCCCn1ccnc1 | i | i | i | 44 | i | i | i | i
Cc1c(O)ccc2c(CC(=O)N[C@@H](Cc3ccc(O)cc3)C(=O)O)cc(=O)oc12 | nt | nt | nt | i | nt | nt | nt | nt
CCOc1ccc2c(c1)OC(c1ccc(OC)cc1)(C(F)(F)F)NC2=O (configuration not stated) | i | i | i | i | i | i | nt | nt
CCOC(=O)C1=C(COC(=O)COc2ccccc2C(C)C)NC(=O)NC1C (configuration not stated) | nt | nt | nt | i | nt | nt | nt | nt
O=C(COC(=O)c1ccc([N+](=O)[O-])s1)NNC(=O)c1ccccc1 | nt | nt | nt | 40.9 | i | i | i | i
CCOC(=O)C1CCN(c2cc3c(cc2NC(=O)c2ccccc2OCC)n(C)c(=O)n3C)CC1 | i | i | i | 40 | i | i | i | i
CCCN1CCN(S(=O)(=O)c2ccc3c(c2)CCC(=O)N3)CC1 | i | nt | nt | i | i | i | nt | nt
CC(C)Cn1c(N)c(C(=O)COC(=O)C2CCCCC2)c(=O)n(C)c1=O | i | i | i | 43 | i | i | i | i
CCN(C(=S)Nc1cccnc1)c1cccc2ccccc12 | i | i | i | 85 | i | i | i | i
COC(=O)c1cccc(C23CC4(C2)[C@H](CN(CC2CCCCC2)[C@@H]4c2ccccc2)C3c2ccccc2)c1 (some centres not stated) | i | i | i | 40 | i | i | i | i
COCc1ccc(-c2c(-c3cc(OC)cc(OC)c3)oc(=O)c3cc(OC)c(OC)cc23)cc1 | i | nt | nt | i | i | i | nt | nt
O=C(NCCCn1ccnc1)c1noc2c1CCc1ccccc1-2 | i | i | i | 47 | i | i | i | i
O=C(Nc1cc(Cl)cc(Cl)c1)Nc1cnccn1 | i | i | i | i | i | i | nt | nt
CCOc1ccc(C(=O)OCCN(CC)CC)cc1 | i | i | i | i | i | i | nt | nt
COc1ccc(NC(=O)[C@@H](NC(=O)N2C[C@H]3C[C@@H](C2)c2cccc(=O)n2C3)C(C)C)cc1OC | i | i | i | 61.7 | i | i | i | i
Cc1[nH]n(-c2ccccc2)c(=O)c1N=Nc1ccccc1O | nt | nt | nt | i | nt | nt | nt | nt
CC(C)[C@H](CN1CCC[C@H]1CN1C(N)=NC[C@@H]1Cc1ccccc1)N1C[C@@H](Cc2ccccc2)N(CCc2ccc(Cl)c(Cl)c2)C1=N | nt | nt | nt | 82 | i | i | i | i
CCCNC(=O)c1ccc2snnc2c1 | i | i | i | i | i | i | nt | nt
COCCN=C1N[C@@H](c2ccccc2)C(C(=O)OC)=C(C)N1Cc1ccccc1 | i | i | i | i | i | i | nt | nt
CC/C(=C(\c1ccccc1)c1ccc(OCCN(C)C)cc1)c1ccccc1 | i | i | i | 72 | i | i | i | i
CCCCn1c(CNC(C)=O)nc2ccccc21 | i | i | i | i | i | i | nt | nt
CC(C)(C)c1ccc(-c2nn(CCC#N)cc2/C=N/O)cc1 | i | i | i | 49.9 | i | i | i | i
O=C(NCC(=O)N(c1cccc(F)c1)C(C(=O)NC1CCCC1)c1cccnc1)c1ccco1 (configuration not stated) | i | i | i | i | i | i | nt | nt
CN(C)c1cccc2c1c(NC(=O)c1ccc(F)cc1)nn2C | i | i | i | 92 | i | i | i | i
CC(NC(=O)C1CCN(C(=O)c2cccs2)CC1)c1ccc(S(N)(=O)=O)cc1 (configuration not stated) | i | nt | nt | 62.1 | i | i | i | i
SMILES | ZTA counter | EBNA-1 inhibitor | GSTO1 inh | Apaf-1 inh | proCasp3 act | proCasp7 act | Apaf-1 inh conf | Rh110 quench | others
O=C1CC(N(CCc2ccccc2)C(=S)Nc2ccccc2)C(=O)N1c1ccc(Br)cc1 (configuration not stated) | i | i | i | i | i | i | nt | nt
CC[C@H](C)[C@@H]1NC(=O)[C@H]([C@@H](C)CC)NC(=O)[C@@H](CC(C)C)NC(=O)[C@H](Cc2ccccc2)NC(=O)[C@H](Cc2ccccc2)NC(=O)[C@@H]2CCCN2C(=O)[C@@H]2CCCN2C(=O)[C@H](C(C)C)NC(=O)[C@H](CC(C)C)NC1=O | nt | nt | nt | 54 | i | i | i | i
COCCN(C(=O)CSc1nc(N)cc(=O)[nH]1)c1c(N)n(Cc2ccccc2)c(=O)[nH]c1=O | i | i | i | 45 | i | i | i | i
COc1ccc(N2CC(C(=O)Nc3nc4ccc(F)cc4s3)CC2=O)c(OC)c1 (configuration not stated) | i | i | i | i | i | i | nt | nt
COc1ccccc1C(=O)Nc1nc2cc3c(cc2s1)OCO3 | i | i | i | i | i | i | nt | nt
CCC[C@@H](CN1CCC[C@H]1CN1C(N)=NC[C@H]1CC(C)C)N1C[C@@H]([C@H](C)CC)N(CCc2ccc(Cl)c(Cl)c2)C1=N | nt | nt | nt | 64 | i | i | i | i
Cc1cc(C)cc(NC2=C(N)C(=O)c3ccccc3C2=O)c1 | i | i | i | 74 | i | i | i | i
O=C(Nc1ccc(-c2cccc(F)c2)cc1)C1CCCN(Cc2ccccn2)C1 (configuration not stated) | i | i | i | 40.1 | i | i | i | i
